Compound activity: PubChem, several laboratories
The entries come from a sample that favours hits as a whole.
Lmaj promast: Leishmania major promastigote growth inhibition, primary screen; Leishmania major promastigotes, resazurin fluorescence viability; inhibition, % at 10 µM; 200,000 tested, 9% active; in the data active means inhibition above about 50%;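 further: promastigotes grown with compound for 44 hours at 28 °C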
Hsp70 activator: Hsp70 transcriptional activators, primary screen, cell-based, HeLa, Hsp70 promoter luciferase, luminescence, 10 µM | HeLa Hsp70 promoter luciferase reporter; scaled: vehicle 0, proteasome-inhibitor control 100% | activation, % at 10 µM | 200,000 tested, 0.04% active;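 active means activation above the mean across all tested compounds plus 3 SD, cutoff set per campaign, cut at about 5.5% in these data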;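 further: 100% = MG132 at 30 µM as the positive control and 0% = DMSO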
HSF-1 act: HSF-1 activators, primary screen, NIH3T3-HGL cells, MG132 stress, luminescence, single point | AID 504408, 2011 | 300,000 tested, 1.7% active | activation, % at 9 µM | NIH3T3-HGL HSF-1 luciferase reporter, 8 h; 100% = twice DMSO control signal;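 active means mean replicate activation of at least 50% with a set share of replicates each reaching 50%; inconclusive means only one of those two conditions met; inactive means mean below 50% and too few replicates reaching it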;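 further: 0% = median of the neutral control wells and 100% = twice that signal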
HSF1 inhib: HSF1 inhibitors in luciferase reporter cells, primary screen, cell-based, NIH3T3, luminescence. 300,000 tested, 0.77% active. activity change, negative = inhibition, % at 7.5 µM (by protocol). NIH3T3-HGL HSE-luciferase, MG132-induced, luminescence 8 h; hits give low values;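 active means more than half of replicate wells show activity change below -50%, luminescence cut by over half; inconclusive means some wells, but at most half, below -50%; inactive means no replicate well below -50%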;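 further: luciferase reports HSF-1 transcriptional activity via heat shock element; 0% = median of DMSO wells and -100% = zero luminescence signal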
T cruzi inh: inhibitors of intracellular T. cruzi growth, primary screen, luminescence, NIH3T3 host cells; inhibition, % (no concentration beside the values); 300,000 tested, 1.4% active; T. cruzi beta-gal in NIH3T3, 90 h;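 active means mean inhibition across valid replicates above about 55%, limit read from the data; inconclusive means mean below that limit but half or more replicates reach it; inactive means mean below it, under half of replicates reach it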;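 further: signal also drops with host cell toxicity which is not excluded here; 0% = plate median of DMSO wells and 100% = zero luminescence signal; higher percent means less beta-gal luminescence so fewer parasites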
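System: mouse NIH/3T3 fibroblasts infected with β-gal-expressing T. cruzi Tulahuen C4 / Input: NIH/3T3 cells, 5,000 per well / Buffer or medium: Low-serum DMEM with 2% FBS / Probe or stimulus: 5000 reporter trypomastigotes per well / Schedule: ≥90 h infection period, 3 h prior cell attachment / Measured by: GalScreen luminescence, 60 min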
* hit, by the source's call; ? = inconclusive; . = no result shown.

SMILES | Lmaj promast | Hsp70 activator | HSF-1 act | HSF1 inhib | T cruzi inh
CC(Oc1ccc(Br)cc1)C(=O)Nc1ccc(S(=O)(=O)N(C)C2CCN(C)CC2)cc1 (stereo not given) | . | . | -14 | 2 | 56*
COc1cccc(CN2CC(C(=O)NCCC3=CCCCC3)CCC2=O)c1 (stereo not given) | . | . | 7 | 5 | 7
COc1ccc(/C=C(/NC(=O)c2ccc(C)cc2)C(=O)N2CCCC2)cc1OC | . | . | -7 | -7 | -4
CCOC(=O)/C(=C\c1ccc(Cl)cc1)c1nc2sc(C)c(C)c2c(=O)[nH]1 | 100* | 0 | 241* | 185 | -2
O=C(O)c1ccccc1C(=O)N1CCN(Cc2ccc3c(c2)OCO3)CC1 | . | . | -2 | -4 | -5
O=C(NCCc1ccncc1)Nc1ccc(Cl)c(Cl)c1 | 96* | 0 | ? | 43 | 68*
COc1ccc2oc(C(=O)Nc3ccc(S(=O)(=O)N(C)C4CCN(C)CC4)cc3)c(C)c2c1 | . | . | -16 | -11 | 60*
O=C(Nc1ccc(N2CCCC2)c(Cl)c1)c1ccc(Br)o1 | 8 | 0 | 9 | -4 | 55*
CCCCCCSc1nsc(NC(=O)CCC)n1 | 2 | 0 | 19 | 20 | 41
O=C(NCC1CCCN(C(=O)c2cccc(C(F)(F)F)c2)C1)c1ccc(F)cc1 (stereo not given) | . | . | -9 | 7 | 5
COc1ccc(O)c(/C=N/NC(=O)c2ccc(OCc3cccc(Br)c3)cc2)c1 | 97* | 0 | -8 | -5 | 73*
COc1ccccc1C(=O)NC(=O)COC(=O)c1ccc(Cl)nc1 | . | . | 4 | -7 | -2
O=S(=O)(NCc1ccccc1)c1cccc2cccnc12 | 64* | 0 | -10 | -5 | -8
c1ccc(-c2nc3ccccn3c2NC2CCCC2)nc1 | 100* | 0 | -3 | -5 | -13
COc1cc(/C=C2\SC(=S)N(Nc3ncc(C(F)(F)F)cc3Cl)C2=O)ccc1O | 23 | 0 | 72* | 66 | 19
CN1CCN(C2=C(NS(=O)(=O)c3cccs3)C(=O)c3ccccc3C2=O)CC1 | . | . | 22 | 2 | 0
O=C(Nc1nc(-c2ccccc2)cs1)C1CCCCN1S(=O)(=O)c1ccccc1 (stereo not given) | 93* | 0 | . | . | 6
Oc1c(C(c2ccccn2)N2CCC(Cc3ccccc3)CC2)cc(Cl)c2cccnc12 (stereo not given) | 99* | 0 | -30 | -25 | 17
CCC(C(=O)N1CCN(Cc2ccc3c(c2)OCO3)CC1)n1c(=O)[nH]c2ccccc2c1=O (stereo not given) | . | . | -27 | -7 | 2
O=C(Nc1nc(-c2ccccc2)cs1)c1ccc(S(=O)(=O)N2CCc3ccccc32)cc1 | 99* | 0 | -17 | -5 | 34
CCN(CC)c1ccc(S(=O)(=O)N(CC)CC)cc1NC(=O)c1cccnc1 | 22 | 0 | -1 | 4 | 25
O=C(NCC1CCCC(CNC(=O)N2CCc3ccccc32)C1)N1CCc2ccccc21 (stereo not given) | 1 | 0 | -3 | 1 | 19
COc1ccc(-c2noc(CSc3nc4ccccc4c(=O)n3-c3ccccc3)n2)cc1OC | 24 | 0 | 8 | -2 | 18
CCCCC(OC(=O)c1ccco1)C(=O)NCc1ccc(C)cc1 (stereo not given) | . | . | 15 | 14 | -2
Cc1ccc(Nc2nc(N3CCOCC3)c3ccccc3n2)cc1 | 88* | 0 | 1 | 2 | 26
SMILES | Lmaj promast | Hsp70 activator | HSF-1 act | HSF1 inhib | T cruzi inh
COc1ccc2nc(NC(=O)CN3CCN(C)CC3)sc2c1 | -2 | 0 | 19 | -3 | -3
Cc1[nH]c2c(C)cccc2c1CCNC(=O)c1ccc2c(c1[N+](=O)[O-])C(=O)c1ccccc1C2=O | 100* | 0 | 53* | 23 | 21
Cc1ccc(SCCNC(=O)c2ccc(C)c(S(=O)(=O)Nc3cccc(C)c3)c2)cc1 | 78* | -1 | 23 | 6 | 51
Clc1c(CSc2nc3ccccc3o2)nc2ccccn12 | 14 | 0 | 87* | 52 | -10
Cn1cc([N+](=O)[O-])c(C(=O)N(Cc2ccccc2)Cc2ccccc2)n1 | 37 | 0 | -1 | -5 | 6
O=C(CSc1nc(Nc2ccccc2)nc(N2CCOCC2)n1)Nc1ccc([N+](=O)[O-])cc1 | 41 | 0 | 19 | 5 | 57*
c1ccc(COc2cccc(CN3CCCCC3)c2)cc1 | . | . | 2 | -8 | 14
CC(C)c1onc(C(=O)NCc2ccc(Cl)cc2)c1[N+](=O)[O-] | -9 | 0 | -3 | -1 | -5
O=C(NCCN1CCN(C(=O)c2cccc(Br)c2)CC1)C(=O)Nc1ccc(Br)cc1 | . | . | -25 | -2 | 25
CCOc1ccc(C(c2nnnn2Cc2ccccc2)N2CCN(C(=O)c3ccco3)CC2)cc1 (stereo not given) | 23 | 0 | 7 | -1 | 8
COc1cc(C(=O)OCC(=O)c2cc(C)n(C)c2C)cc(OC)c1OC | 19 | 0 | 4 | -1 | -11
Cc1cc(/C=C(/C#N)c2nc3ccccc3[nH]2)c(C)n1-c1cc(C(=O)O)cc(C(=O)O)c1 | -5 | 0 | 16 | 5 | 8
N#CCc1ccc(NC(=O)c2ccc(S(=O)(=O)N3CCOCC3)cc2)cc1 | . | . | -8 | -6 | -15
Cc1cc(C)n(C(=O)c2ccc([N+](=O)[O-])cc2[N+](=O)[O-])n1 | 99* | 0 | -6 | 0 | 51
C=CCn1c(SCC(=O)N2CC(=O)Nc3ccccc32)nc2scc(-c3cccs3)c2c1=O | 65* | 0 | 23 | 4 | 24
O=C1NC(=Nc2cccc([N+](=O)[O-])c2)SC1(CO)CO | . | . | -6 | 0 | -6
Cc1cccc(Nc2nc3c(s2)CCCC3)c1 | 62* | 0 | 19 | 9 | 33
CCN(CC)CCNC(=O)CSc1c2c(nc3cc(Cl)ccc13)CCCC2 | 101* | 0 | ? | 69 | 33
CC1CC(C)(C)NC(=S)N1CC(=O)NCc1ccc2c(c1)OCO2 (stereo not given) | 2 | 0 | 8 | 1 | -8
COC(=O)c1ccc(COn2nnc3ccccc32)cc1 | 7 | 0 | 59* | 41 | 14
COc1ccc(CN(C(=O)c2ccc(-c3ccccc3)[nH]2)C(C(=O)NC(C)(C)C)c2ccncc2)cc1 (stereo not given) | 93* | 0 | 48 | 20 | 59*
O=C(NCCNC1CCN(Cc2ccccc2)CC1)c1cccs1 | 88* | 0 | -4 | -3 | 10
O=C(N/N=C/c1cccc2cccnc12)c1ccccc1O | . | . | -6 | -2 | 15
